Bioassay records from PubChem BioAssay.
RGS4 pot: RGS4 potentiation or activation; HEK293 M3R/inducible RGS4, carbachol calcium flux Fluo4; hits give low values; B-score at 10 µM; actives 0.92% (n = 310,000); AID 463111;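 active means B-score of the integrated calcium signal more than 4 SD below the library mean, with starting fluorescence not abnormally high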;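 further: negative B-score means reduced calcium response which marks RGS4 activation or potentiation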
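Also added: carbachol at ECmax as muscarinic agonist stimulus; Assay system: HEK293 cells with stable M3R and inducible RGS4; Timing: overnight RGS4 induction, 30 min dye load 37 °C, 20 min compound RT; Measured by: Fluo4-AM (2 µM) calcium-flux fluorescence, kinetic read.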
RGS4 block: inhibitors of human RGS4 | P49798 | HEK293 M3R/RGS4 inducible, Fluo-4 calcium flux; hits give high values; triggered by carbachol at its EC20 | B-score at 10 µM | actives 0.45% (n = 310,000);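 active means B-score, a plate-corrected calcium signal, over three deviations above library mean, with baseline fluorescence within five deviations of library mean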;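 further: RGS4 expression induced by doxycycline in cells with stable M3 receptor; B-score is computed from the integrated fluorescence ratio over baseline after carbachol; higher B-score means a larger calcium signal and so more RGS4 inhibition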
Target sequence (P49798 whole entry, looked up): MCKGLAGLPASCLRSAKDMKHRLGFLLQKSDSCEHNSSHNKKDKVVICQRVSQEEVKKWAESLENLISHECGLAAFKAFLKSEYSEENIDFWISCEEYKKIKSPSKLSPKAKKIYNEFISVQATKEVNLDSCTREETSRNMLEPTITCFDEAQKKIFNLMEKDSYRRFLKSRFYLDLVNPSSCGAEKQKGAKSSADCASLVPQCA
MrgX1 antag: human MrgX1 receptor antagonism, primary screen; Q96LB2; B-score at 10 µM; AID 588676; actives 1.3% (n = 310,000); MRGX1-HEK293 calcium flux, Fluo-4, BAM8-22 antagonism; hits give low values;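 active means calcium-response B-score plate-corrected more than 3 library SD below zero, starting fluorescence within 5 deviations, no agonist response on first addition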;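 further: peak minus trough fluorescence over baseline after final BAM8-22 challenge near maximal dose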
Target sequence (Q96LB2 whole entry, looked up): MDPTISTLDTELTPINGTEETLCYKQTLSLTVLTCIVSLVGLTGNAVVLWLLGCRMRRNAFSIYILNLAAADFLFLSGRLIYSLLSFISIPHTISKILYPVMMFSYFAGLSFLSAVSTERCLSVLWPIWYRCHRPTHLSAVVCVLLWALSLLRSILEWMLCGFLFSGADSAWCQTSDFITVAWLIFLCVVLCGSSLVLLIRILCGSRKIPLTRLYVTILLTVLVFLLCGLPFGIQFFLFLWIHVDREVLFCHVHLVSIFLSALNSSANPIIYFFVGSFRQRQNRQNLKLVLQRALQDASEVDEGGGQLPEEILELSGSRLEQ
MrgX1 allo act: allosterically activates human MrgX1 receptor signaling; MrgX1-HEK293, Fluo-4 calcium flux, FDSS; hits give high values; B-score at 10 µM; actives 0.63% (n = 310,000); Q96LB2;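 active means plate-corrected calcium response at least 3 library SD above typical, normal starting fluorescence, not activating the receptor alone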;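 further: compound read alongside a low EC10 to EC30 dose of BAM8-22 agonist; peak minus trough fluorescence over baseline measured at the second addition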
MrgX1 ag: activates human MrgX1 receptor signaling; Q96LB2; MrgX1-HEK293 cells, Fluo-4 calcium fluorescence, agonist mode; hits give high values; B-score at 10 µM; actives 0.44% (n = 310,000); AID 588627;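 active means calcium response B-score plate-corrected fluorescence ratio at least 3 library SD, with starting fluorescence B-score inside 5 SD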
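Material: MrgX1-expressing HEK293 cells / Dosing: compound as first of three additions / Incubation: overnight seeding, then 1 h dark dye loading / Signal: Fluo-4 NW calcium fluorescence / Evaluation: B-scored fluorescence response ratio / Benchmarks: positive and negative control wells on each plate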
RGS4 block valid: validation of RGS4 inhibitors; shares compounds with RGS4 block; HEK293 M3R/RGS4, carbachol calcium Fluo-4 fluorescence; carbachol added at its EC20; 0 = buffer wells, 100 = carbachol control; AID 492999; calcium response, % at 10 µM; actives 65% (n = 1,700);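 active means duplicate-averaged calcium response above the buffer-only control mean plus 5 SD of those controls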;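 further: integrated fluorescence ratio F max minus min over baseline F0; higher response in RGS4-induced cells means RGS4 inhibition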
RGS4 uninduced: counter-screen for RGS4 inhibitors: effect in non-induced cells | shares compounds with RGS4 block | HEK293 M3R non-induced, carbachol calcium Fluo-4; submaximal (EC20) carbachol stimulus; buffer wells 0%, carbachol control wells 100% | activity (percent), % at 10 µM | actives 20% (n = 1,900); call rule not given here;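 further: RGS4 induction absent so cells express M3R without RGS4; higher means more calcium signal and flags a non-specific hit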
RGS4 inh ctr2: signal in non-induced cells without carbachol, RGS4 inhibitor counter-screen; calcium response (agonist-mode artifact), % at 10 µM; actives 22% (n = 1,900); AID 493001; shares compounds with RGS4 block; HEK293 M3R/RGS4 non-induced, Fluo-4 calcium, no carbachol; normalised: buffer wells 0%, carbachol wells 100%;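 active means duplicate-averaged calcium rise in uninduced cells above buffer wells' mean plus 5 SD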
* marks the source's active call; other numbers are inactive results; i = inactive; · = no result shown. Shown are actives, neighbours in structure and some others; about 3.5% of the full set was active somewhere.

SMILES	RGS4 pot	RGS4 block	MrgX1 antag	MrgX1 allo act	MrgX1 ag	RGS4 block valid	RGS4 uninduced	RGS4 inh ctr2
O=[N+]([O-])c1ccc(/C=N/Nc2nc(NCc3ccccc3)nc(N3CCOCC3)n2)cc1	i	i	i	i	i	·	·	·
O=C(COC(=O)c1ccc2[nH]c3c(c2c1)CCCC3)Nc1ccccc1Cl	i	i	i	i	i	·	·	·
CCOC(=O)Nc1ccc2c(CN3CCC(C(=O)OC)CC3)cc(=O)oc2c1	i	4.9*	i	i	i	24%*	i	i
COc1cc(NS(=O)(=O)c2ccc(Nc3nc(-c4ccccc4)cs3)cc2)nc(OC)n1	i	8*	i	i	i	18%*	i	i
CCCn1c(/N=C/c2c[nH]c3ccccc23)nc2ccccc21	i	5.1*	i	i	i	8.0%*	i	i
O=C(c1ccc2ccccc2n1)N1CCN(Cc2c(F)cccc2Cl)CC1	i	i	i	i	i	·	·	·
O=C(/C(=N\O)n1cncn1)c1ccc(Cl)cc1Cl	i	i	i	i	i	·	·	·
COc1nn(-c2ccccc2)c(=O)c(Cl)c1Cl	i	5*	i	i	i	10%*	i	i
CC1CCN(c2c(NCC3CCC(C(=O)NCCc4ccccc4)CC3)c(=O)c2=O)CC1 (centres undefined)	i	i	i	i	i	·	i	i
Cc1cc(O)c(C(C[N+](=O)[O-])c2ccc(Cl)cc2Cl)c(=O)o1 (centres undefined)	i	i	i	i	i	·	·	·
COc1ccc(NC(=O)O/N=C/c2c(C)nn(C(C)(C)C)c2C)cc1	i	i	i	i	i	·	·	·
O=C1C=C(NC2=CC3OC(c4ccccc4)OCC3OC2=O)CCC1 (centres undefined)	i	7.7*	i	i	i	36%*	i	i
Cc1ccc(CSCc2ccc(C(=O)O)o2)cc1	i	5*	i	i	i	i	i	i
Cc1noc2ncnc(Oc3cc(Cl)ccc3Cl)c12	i	i	i	i	i	·	·	·
O=C(C1CCC1)N1CCN(c2ccnc3cc(Cl)ccc23)CC1	i	i	i	i	i	·	·	·
CCCCC1=CC2=C(c3ccco3)C(=O)C(C)(OC(=O)c3ccc(OC)cc3)C(=O)C2=CN1C1CC1 (centres undefined)	i	9.3*	i	i	i	5.5%*	i	i
O=c1c2ccccc2[nH]c(=S)n1CCCN1CCN(c2ccccc2)CC1	i	i	i	i	i	·	·	·
CC(=O)Nc1ccc(Nc2cc(C(C)C)nc3c(-c4ccccc4)c(C)nn23)cc1	i	7.2*	i	i	i	41%*	60%*	i
CC(=O)N1CCN(S(=O)(=O)c2cccc(C(=O)OCC(=O)NC(=O)c3cccn3C)c2)CC1	i	i	i	i	i	·	·	·
Cc1nn2c(-c3ccc(F)cc3)ccnc2c1Br	i	i	i	i	i	·	i	i
Cn1ncc2c(NNC(=O)c3ccc(Cl)c(Cl)c3)ncnc21	i	i	i	i	i	·	·	·
NC(=O)C(=O)NN=C1CCC(c2ccccc2)CC1 (centres undefined)	i	i	i	i	i	·	·	·
Cc1ccc(-c2ccc(S(=O)(=O)NCC3CCCO3)cc2)cc1 (centres undefined)	i	i	i	i	i	·	·	·
COc1ccc(C2/C(=C(/O)c3ccccc3)C(=O)C(=O)N2CCCN2CCOCC2)cc1 (centres undefined)	i	i	i	i	i	·	·	·
COc1cc(C(=O)NCCOc2ccccc2)c(Br)c(OC)c1OC	i	i	i	i	i	·	·	·
SMILES	RGS4 pot	RGS4 block	MrgX1 antag	MrgX1 allo act	MrgX1 ag	RGS4 block valid	RGS4 uninduced	RGS4 inh ctr2
COC(=O)C1=C(N)c2ccccc2C1(C#N)c1ccccc1 (centres undefined)	i	i	i	i	i	·	·	·
CCOC(=O)c1c(-c2ccccc2)csc1NC(=O)CSc1nc(N)cc(N)n1	i	5.5*	i	i	i	6.0%*	i	i
Cc1ccc(-c2cc(-c3ccc(F)cc3)nc(N)c2C#N)o1	i	6*	i	i	i	i	i	i
O=C(NC(C(=O)c1ccccc1)N1CCOCC1)c1cccs1 (centres undefined)	i	i	i	i	i	·	·	·
O=c1[nH]c(/C=C/c2ccccc2)c([N+](=O)[O-])c(=O)[nH]1	i	5.7*	i	i	i	22%*	i	i
CCN(CCN(C)C)C(=O)c1ccc2c(c1NCCO)C(=O)c1ccccc1C2=O	i	i	i	i	i	·	·	·
COc1cccc(C(C(=O)NC2CCCC2)N(CCC(C)C)C(=O)CCC(=O)Nc2cc(C)on2)c1 (centres undefined)	i	i	i	i	i	·	·	·
COC(=O)CC1COc2ccccc2N1C(=O)c1ccc(OC)cc1 (centres undefined)	i	i	i	i	i	·	·	·
C=C1C(=O)O[C@@H]2C[C@@H](C)[C@@H]3C=CC(=O)[C@@]3(C)[C@@H](OC(C)=O)[C@H]12	i	7.6*	i	i	33*	22%*	i	11%*
Oc1ccc(-c2csc(Nc3ccccn3)n2)cc1	i	i	i	i	i	i	i	i
CCn1cc([N+](=O)[O-])c(C(=O)N2N=C(c3ccc4ccccc4c3)CC2c2ccccc2O)n1 (centres undefined)	i	i	i	i	i	·	i	i
O=C(Cn1c2c(c(-c3ccccc3Cl)cc1=O)CCC2)NCCCN1CCOCC1	i	i	i	i	i	·	·	·
O=S(=O)(Nc1nnc(C(F)(F)F)s1)c1ccc(Cl)cc1	i	i	i	i	i	·	·	·
